# Fh CTSL1 inh – counter-screen for PFM18AAP inhibitors: inhibitors of F. hepatica cathepsin L1; actives 0.49% (n = 300,000); recombinant F. hepatica cathepsin L1, Z-Leu-Arg-MCA fluorescence; inhibition, % at 5.96 µM;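 active means inhibition above the mean of all tested compounds plus 3 SD, set per screening campaign, cut at about 17% in these data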;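 further: 0% = plate median of test compound wells and 100% = 1 µM Z-Phe-Ala-diazomethylketone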
# UCH37 inh – blocks the human deubiquitinase UCH37; Q9Y5K5; purified proteasome/UCH37, Ub-AMC cleavage fluorescence; inhibition, % (no concentration beside the values); actives 0.33% (n = 330,000);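 active means mean inhibition over replicate wells above about 20%, limit read from the data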;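 further: 0% = compound-free wells with enzyme and 100% = wells lacking proteasome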
#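 Test system – human UCH37 enzyme supplied as purified proteasome complex · Incubation – 30 min preincubation with enzyme, 25 min cleavage at room temperature · Detection – AMC fluorescence from Ub-AMC cleavage, excitation 355 nm, emission 460 nm · Benchmarks – no-proteasome wells (full inhibition) and compound-free wells (no inhibition)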
# TDP2 absorb – TDP2 (human) inhibition, absorbance primary screen; O95551; recombinant TDP2, T5PNP hydrolysis, p-nitrophenol absorbance 415 nm; inhibition, % at 12.8 µM; actives 0.34% (n = 370,000); AID 720702;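 active means inhibition above the mean of all tested compounds plus 3 SD, set per campaign, cut at about 25% in these data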;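 further: 0% = DMSO with enzyme and 100% = buffer with substrate but no TDP2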
#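 Incubation: 2 h at 37 °C; Test system: recombinant human TDP2; Quantity: enzyme 120 nM; Read-out basis: percent inhibition; Medium: 50 mM Tris-HCl pH 7.5 with Mg2+, KCl, DTT, BSA; Repeats: single replicate; Compound: 12.8 µM single point, 1% DMSO; Signal: epi absorbance; Reagent: 5 mM T5PNP chromogenic substrate; Benchmarks: no-enzyme high, DMSO-plus-enzyme low.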
# PAD4 FP inh – PAD4 (human) enzyme inhibition; Q9UM07; recombinant PAD4, RCA probe fluorescence polarization; inhibition, % at 6.36 µM; actives 0.41% (n = 330,000); AID 485272;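 active means percent inhibition above a cutoff equal to the mean of all tested compounds plus 3 SD, cut at about 15% in these data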;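 further: 0% = PAD4 with RCA probe and DMSO and 100% = probe without PAD4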
# GSTO1 inh – counter-screen for RBBP9 inhibitors: inhibitors of human GSTO1. P78417. recombinant GSTO1, activity-based probe fluorescence polarization. inhibition, % at 5.96 µM. actives 1.1% (n = 300,000);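 active means inhibition above the campaign mean inhibition plus 3 SD, cut at about 35% in these data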;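 further: 0% = GSTO1-1 with DMSO and 100% = wells lacking GSTO1-1 enzyme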
# HKDC1 inh – blocks human hexokinase HKDC1 activity. Q2TB90. inhibition, % at 20 µM. actives 0.16% (n = 340,000). recombinant HKDC1, G6PDH/diaphorase resazurin coupled fluorescence;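 active means inhibition above about 35% when tested at 20 µM, limit read from the data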;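 further: plate controls were DMSO wells with enzyme for no effect and DMSO wells lacking enzyme for full effect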
# Target sequence (Q2TB90 whole entry, looked up): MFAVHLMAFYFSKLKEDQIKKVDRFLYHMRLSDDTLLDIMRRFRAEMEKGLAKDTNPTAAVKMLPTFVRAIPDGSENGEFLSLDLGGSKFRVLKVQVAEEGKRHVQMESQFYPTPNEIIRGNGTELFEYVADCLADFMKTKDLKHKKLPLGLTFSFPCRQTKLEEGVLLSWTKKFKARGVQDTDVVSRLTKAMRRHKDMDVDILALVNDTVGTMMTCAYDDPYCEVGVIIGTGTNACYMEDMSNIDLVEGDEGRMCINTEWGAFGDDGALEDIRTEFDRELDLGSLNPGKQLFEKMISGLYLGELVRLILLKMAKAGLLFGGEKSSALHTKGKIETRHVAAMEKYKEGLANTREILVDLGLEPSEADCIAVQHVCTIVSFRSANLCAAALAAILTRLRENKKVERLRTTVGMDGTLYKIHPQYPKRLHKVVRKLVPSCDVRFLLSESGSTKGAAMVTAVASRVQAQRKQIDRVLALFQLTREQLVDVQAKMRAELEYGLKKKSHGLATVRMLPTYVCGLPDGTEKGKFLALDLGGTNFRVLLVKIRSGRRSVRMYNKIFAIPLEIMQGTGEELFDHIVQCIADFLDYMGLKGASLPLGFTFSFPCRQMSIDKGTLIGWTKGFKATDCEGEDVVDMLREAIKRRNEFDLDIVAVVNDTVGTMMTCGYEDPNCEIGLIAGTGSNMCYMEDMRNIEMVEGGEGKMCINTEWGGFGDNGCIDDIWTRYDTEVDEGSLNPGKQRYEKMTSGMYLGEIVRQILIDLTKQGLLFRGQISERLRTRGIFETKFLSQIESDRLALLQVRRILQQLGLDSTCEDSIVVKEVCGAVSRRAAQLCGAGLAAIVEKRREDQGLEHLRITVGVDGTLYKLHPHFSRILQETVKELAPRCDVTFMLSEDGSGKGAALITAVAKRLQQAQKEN
#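 Test system: recombinant HKDC1 (HK5) hexokinase enzyme, produced in-house / Doses: 20 µM test compound, 1% DMSO / Timing: 90 min, room temperature / Detection: G6PDH/diaphorase-coupled fluorescence, 1 mM NADP, 100 µM resazurin, 525/613 nm / Control set: DMSO wells with and without enzyme mix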
# GSTO1 inh conf – confirmation of human GSTO1 inhibitors; actives 54% (n = 2,400); inhibition, % at 5.96 µM; recombinant GSTO1, probe fluorescence polarization; shares compounds with GSTO1 inh;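 active means inhibition above the primary screen's cutoff, its mean inhibition plus 3 SD, cut at about 35% in these data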;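 further: loss of polarization as inhibitors block binding of rhodamine sulfonate ester activity probe; 0% = GSTO1 with DMSO and 100% = wells lacking GSTO1 enzyme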
# Active calls of the source: *; / = no result shown. Rows were chosen to be rich in hits. Some 1.6% of all compounds tested hit in one or more screens of this group.
SMILES,Fh CTSL1 inh,UCH37 inh,TDP2 absorb,PAD4 FP inh,GSTO1 inh,HKDC1 inh,GSTO1 inh conf
O=C(NN=CC1=Cc2ccccc2OC1)c1ccncc1,/,-111.7,/,/,/,/,/
Cc1ccc(NC(=O)C(C)OC(=O)CCNS(=O)(=O)c2ccc(C)cc2)cc1 (centres undefined),-25.5,1.3,-2.3,0.3,1.8,-10.4,/
ON=Cc1ccn(-c2ccc(Br)cc2)c1,/,1.0,/,/,/,/,/
O=c1c2ccccc2sn1-c1ccc(S(=O)(=O)N2CCCCC2)cc1,-6.2,3.8,-0.5,6.3,-6.0,-4.0,/
COc1ccc(C=NNC(=O)c2nnn(-c3nonc3N)c2-c2cccs2)cc1OC,/,-193.8,/,/,/,/,/
O=C(CCl)Nc1cccc(-c2cnc3ccccc3n2)c1,74.2*,7.4,-0.5,2.7,69.0*,16.2,94.2*
Cc1cc(C(=O)NN=Cc2cc(Br)ccc2OC(=O)c2ccccc2Cl)n[nH]1,/,0.7,/,/,/,/,/
O=c1c(O)c(-c2ccc(O)c(O)c2)oc2cc(O)cc(O)c12,-0.1,5.1,-5.4,-7.8,56.7*,2.8,65.5*
COc1ccc(O[C@H]2C=C[C@@H](c3ccccc3)O[C@@H]2COC(=O)CCC(C)=NOC[C@@H](O)COCc2ccco2)cc1,/,2.3,/,/,/,/,/
O=c1c2c([N+](=O)[O-])cc([N+](=O)[O-])cc2sn1-c1ccc(Br)cc1,5.1,/,/,-9.7,37.7*,7.5,32.5
Cc1ccc(C(=O)c2coc3cc([N+](=O)[O-])c(O)c([N+](=O)[O-])c23)cc1,-0.9,14.7,7.1,1.3,37.6*,14.6,19.2
Cc1ccc(S(=O)(=O)/N=C2\C(=O)c3ccccc3C([O-])=C2n2cc[n+](CCC(C)C)c2)cc1,7.0,31.1*,/,-5.7,75.8*,-0.1,70.6*
COC(=O)c1sc2nc(-c3ccco3)ccc2c1N,8.5,-34.3,3.4,9.3,47.8*,5.9,15.5
COC(=O)NCc1ccc(Cl)c(Cl)c1,2.3,-2.2,-9.7,0.5,-1.2,-5.2,/
CC1(C(=O)NC2CCCCC2)CCC(=O)N1Cc1cccnc1 (centres undefined),0.1,0.3,-3.7,0.9,51.7*,-1.5,4.7
CCCCCCCCCCCC1=C(O)C(=O)C=C(O)C1=O,4.2,4.2,/,-2.4,79.4*,-9.9,65.8*
CC(=NNC(=O)CC1(C)OCCO1)c1cccs1,/,4.9,/,/,/,/,/
CCn1c(-c2ccccc2Cl)nn(CC(=O)Nc2cc(Cl)ccc2Cl)c1=S,2.1,0.6,1.6,1.4,38.1*,-0.1,20.6
O=C(CCl)Nc1cc(-c2ccccc2)nn1-c1ccccc1,68.1*,7.9,5.3,-5.3,64.7*,20.4,88.6*
O=C(O)C1OC(Oc2c(-c3ccc(O)c(O)c3)oc3cc(O)cc(O)c3c2=O)C(O)C(O)C1O (centres undefined),1.4,3.5,/,-3.8,33.7,2.9,/
Cc1sc2ncnc(NN=Cc3ccc(O)cc3)c2c1C,/,7.7,/,/,/,/,/
O=[N+]([O-])c1ccc(C=NNc2nc(NCc3ccccc3)nc(N3CCOCC3)n2)cc1,/,3.2,/,/,/,/,/
CCC(=O)Nc1cccc(-c2cnc3ccccc3n2)c1,-0.8,8.0,2.8,2.6,-1.1,5.1,/
CSc1nncc(/C(C)=N\Nc2ccccc2)n1,2.5,/,-8.4,-6.8,38.2*,-1.6,5.7
COc1cc(C=NNC(=O)c2cccc([N+](=O)[O-])c2)ccc1OCc1ccccc1,/,0.9,/,/,/,/,/
SMILES,Fh CTSL1 inh,UCH37 inh,TDP2 absorb,PAD4 FP inh,GSTO1 inh,HKDC1 inh,GSTO1 inh conf
CCN(CC)c1ccc(C=Nc2ccc(N(C)C)cc2)c(O)c1,2.5,3.2,18.6,12.2,65.7*,4.8,-4.3
Cc1cc(C)n(-c2cc(O)c(-n3nc(C)cc3C)cc2O)n1,-0.7,-3.6,-5.5,-5.8,46.5*,-0.1,2.9
COc1ccc(/C=N/N2CCN(c3ccccc3OC)CC2)cc1OC,-9.3,/,8.4,4.1,0.3,4.7,/
O=C(O)CC(CCc1ccccc1)OC1OC(CO)C(O)C(O)C1O (centres undefined),-3.7,0.1,5.2,3.3,52.7*,0.9,12.7
Cc1ccc(C=NNc2nnc(Cl)c3ccccc23)cc1,/,5.7,/,/,/,/,/
Oc1ccc(/C=N/N2CCCCC2)cc1O,-2.0,/,-9.4,2.9,40.1*,0.0,7.6
Cc1ccc(C=NNC(=O)c2ccc3nc[nH]c3c2)s1,/,8.4,/,/,/,/,/
CC1CCC(NC(=O)C2(C)CCC(=O)N2Cc2cccnc2)CC1 (centres undefined),-1.2,6.0,0.3,-1.9,4.0,-7.4,/
CN(C)C=NN(C)c1ncccc1[N+](=O)[O-],/,5.2,/,/,/,/,/
Cn1c(COc2ccccc2)nc2ccccc21,-1.2,2.0,-13.5,-3.9,9.6,-3.7,/
COc1cc(-c2cc(=O)c3c(O)c(OC)c(OC)c(O)c3o2)ccc1O,2.7,7.2,0.5,-4.8,41.5*,4.2,8.1
CCCN1CCC(=O)N([C@H](CSc2ccc(Br)cc2)c2ccccc2)CC1,-2.2,2.1,-6.9,0.6,52.6*,-2.4,7.9
CCOC(=O)C1=C(C)OC(N)=C(C#N)C1c1cc2c(cc1[N+](=O)[O-])OCO2 (centres undefined),9.9,-15.0,-5.5,-11.1,46.3*,4.9,17.0
COC(=O)c1cccc2c1NC(=O)C2=O,17.0*,13.0,19.3,2.5,50.5*,9.5,1.2
O=C(C[n+]1cccc(C(=O)NN=Cc2ccc(Br)cc2)c1)c1ccccc1,/,8.4,/,/,/,/,/
CC(C)=NNC(=O)c1c(O)c2ccccc2[nH]c1=O,2.7,3.1,0.9,-2.6,42.0*,-0.3,4.4
CCN(CC)S(=O)(=O)c1ccc(NS(=O)(=O)c2ccc3oc(=O)[nH]c3c2)cc1,-3.7,-1.1,3.5,2.7,44.0*,3.7,58.3*
CC(C)N=c1scc(-c2cccs2)n1N=Cc1ccc(O)c(O)c1O,/,11.1,/,/,/,/,/
CC1(N2CCOCC2)C(=O)c2ccccc2C1=O,1.2,1.5,3.6,-0.5,0.8,-9.1,/
O=[N+]([O-])c1ccc(Cl)c(C=NNC(=S)Nc2ccccc2)c1,/,2.1,/,/,/,/,/
Cc1c(C#N)c(NC(=O)CCl)n(Cc2ccc(F)cc2)c1C,12.4,-1.6,13.7,1.1,80.8*,0.4,95.5*
Nc1c(N2CCCC2)cc(Cl)c2nonc12,94.8*,86.7*,/,7.4,94.8*,-4.5,49.4*
O=C(CNc1ccc(F)cc1)NN=CC1CC=CCC1 (centres undefined),/,-0.5,/,/,/,/,/
O=C(CNc1ccc2ccccc2c1)NN=Cc1ccc(OC(=O)/C=C/c2ccco2)cc1,/,1.6,/,/,/,/,/
O=C(O)C(c1ccccc1)N1C(=O)/C(=C\c2ccc(-c3ccc(Br)cc3)o2)SC1=S (centres undefined),/,/,-7.3,/,/,11.1,/
CNc1ccc(Br)cc(C(=O)/C=C/c2cc(OC)ccc2OC)c1=O,-1.6,6.6,-2.0,-1.4,40.0*,19.1,13.3

# Assay outcomes (PubChem)
